Data: ChEMBL document CHEMBL1629600, “Multiple-dose pharmacokinetic behavior of elvucitabine, a nucleoside reverse transcriptase inhibitor, administered over 21 days with lopinavir-ritonavir in human immunodeficiency virus type 1-infected subjects” (Antimicrob Agents Chemother, 2009)

Experiments:
[1] = AUC (0 to 24 hrs) in HIV1 infected human at 5 mg after 24 hrs presence of 400 mg of Lopinavir and 100 mg of itonavir; type: ADME, organism-based; design: time < 24 hr, dose 5 mg; conditions: plasma
Method in brief: (§1)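 HIV-infected adults (3.6–5.6 log10 RNA copies/ml) given enteric-coated tablets fasting; lopinavir-ritonavir given with food 2 h later. Plasma drawn on days 1 and 21 predose and at 0.5–24 h postdose. LC-MS/MS assay, range 0.500–100 ng/ml. Noncompartmental analysis gave Cmax, Tmax, C24 (24-h concentration) and linear-trapezoidal AUC0-24. Reported as arithmetic mean (%CV), median (range).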

[2] = Cmax in HIV1 infected human at 5 mg after 24 hrs presence of 400 mg of Lopinavir and 100 mg of itonavir; type: ADME, organism-based; design: dose 5 mg; conditions: in vivo; method in brief: as §1
[3] = Tmax in HIV1 infected human at 5 mg after 24 hrs presence of 400 mg of Lopinavir and 100 mg of itonavir; type: ADME, organism-based; conditions: in vivo; method in brief: as §1
[4] = Drug level in HIV1 infected human plasma at 5 mg after 24 hrs presence of 400 mg of Lopinavir and 100 mg of itonavir; type: ADME; conditions: read-out: Drug uptake; method in brief: as §1
[5] = AUC (0 to 24 hrs) in HIV1 infected human at 10 mg after 24 hrs presence of 400 mg of Lopinavir and 100 mg of itonavir; type: ADME, organism-based; design: time < 24 hr, dose 10 mg; conditions: plasma; method in brief: as §1
[6] = Cmax in HIV1 infected human at 10 mg after 24 hrs presence of 400 mg of Lopinavir and 100 mg of itonavir; type: ADME, organism-based; design: dose 10 mg; conditions: in vivo; method in brief: as §1
[7] = Tmax in HIV1 infected human at 10 mg after 24 hrs presence of 400 mg of Lopinavir and 100 mg of itonavir; type: ADME, organism-based; conditions: in vivo; method in brief: as §1
[8] = Drug level in HIV1 infected human plasma at 10 mg after 24 hrs presence of 400 mg of Lopinavir and 100 mg of itonavir; type: ADME, organism-based; conditions: read-out: Drug uptake; method in brief: as §1
[9] = AUC (0 to 24 hrs) in HIV1 infected human at 20 mg after 24 hrs in presence of 400 mg of Lopinavir and 100 mg of itonavir administered once every 12 hrs; type: ADME, organism-based; design: time < 24 hr, dose 20 mg; conditions: plasma; method in brief: as §1
[10] = Cmax in HIV1 infected human at 20 mg after 24 hrs in presence of 400 mg of Lopinavir and 100 mg of itonavir administered once every 12 hrs; type: ADME, organism-based; design: dose 20 mg; conditions: in vivo; method in brief: as §1
[11] = Tmax in HIV1 infected human at 20 mg after 24 hrs in presence of 400 mg of Lopinavir and 100 mg of itonavir administered once every 12 hrs; type: ADME, organism-based; conditions: in vivo; method in brief: as §1
[12] = Drug level in HIV1 infected human plasma at 20 mg after 24 hrs in presence of 400 mg of Lopinavir and 100 mg of itonavir administered once every 12 hrs; type: ADME; conditions: read-out: Drug uptake; method in brief: as §1
[13] = AUC (0 to 24 hrs) in HIV1 infected human at 5 mg qd for 21 days in presence of 400 mg of Lopinavir and 100 mg of itonavir administered once every 12 hrs; type: ADME, organism-based; design: time < 24 hr, dose 5 mg; conditions: plasma; method in brief: as §1
[14] = Cmax in HIV1 infected human at 5 mg qd for 21 days in presence of 400 mg of Lopinavir and 100 mg of itonavir administered once every 12 hrs; type: ADME, organism-based; design: dose 5 mg; conditions: in vivo; method in brief: as §1
[15] = Tmax in HIV1 infected human at 5 mg qd for 21 days in presence of 400 mg of Lopinavir and 100 mg of itonavir administered once every 12 hrs; type: ADME, organism-based; conditions: in vivo; method in brief: as §1
[16] = Drug level in HIV1 infected human plasma at 5 mg qd for 21 days in presence of 400 mg of Lopinavir and 100 mg of itonavir administered once every 12 hrs; type: ADME, organism-based; conditions: read-out: Drug uptake; method in brief: as §1
[17] = Half life in HIV1 infected human at 5 mg qd for 21 days in presence of 400 mg of Lopinavir and 100 mg of itonavir administered once every 12 hrs; type: ADME, organism-based; conditions: in vivo
Method in brief: (§2)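 Elimination rate constant and t1/2 obtained by noncompartmental analysis after the day-21 dose, using 336 h of terminal-phase sampling. Plasma collected through day 35 (days 25, 28, 35 after stopping). Concentrations measured by LC-MS/MS, range 0.500–100 ng/ml. Eight subjects per cohort; reported as mean (%CV), median (range).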

[18] = AUC (0 to 24 hrs) in HIV1 infected human at 10 mg qd for 21 days in presence of 400 mg of Lopinavir and 100 mg of itonavir administered once every 12 hrs; type: ADME, organism-based; design: dose 10 mg, time < 24 hr; conditions: plasma; method in brief: as §1
[19] = Cmax in HIV1 infected human at 10 mg qd for 21 days in presence of 400 mg of Lopinavir and 100 mg of itonavir administered once every 12 hrs; type: ADME, organism-based; design: dose 10 mg; conditions: in vivo; method in brief: as §1
[20] = Tmax in HIV1 infected human at 10 mg qd for 21 days in presence of 400 mg of Lopinavir and 100 mg of itonavir administered once every 12 hrs; type: ADME, organism-based; conditions: in vivo; method in brief: as §1
[21] = Drug level in HIV1 infected human plasma at 10 mg qd for 21 days in presence of 400 mg of Lopinavir and 100 mg of itonavir administered once every 12 hrs; type: ADME, organism-based; conditions: read-out: Drug uptake; method in brief: as §1
[22] = Half life in HIV1 infected human at 10 mg qd for 21 days in presence of 400 mg of Lopinavir and 100 mg of itonavir administered once every 12 hrs; type: ADME, organism-based; conditions: in vivo; method in brief: as §2
[23] = AUC (0 to 24 hrs) in HIV1 infected human at 20 mg administered once every 48 hrs for 21 days in presence of 400 mg of Lopinavir and 100 mg of itonavir administered once every 12 hrs; type: ADME, organism-based; design: dose 20 mg, time < 24 hr; conditions: plasma; method in brief: as §1
[24] = Cmax in HIV1 infected human at 20 mg administered once every 48 hrs for 21 days in presence of 400 mg of Lopinavir and 100 mg of itonavir administered once every 12 hrs; type: ADME, organism-based; design: dose 20 mg; conditions: in vivo; method in brief: as §1
[25] = Tmax in HIV1 infected human at 20 mg administered once every 48 hrs for 21 days in presence of 400 mg of Lopinavir and 100 mg of itonavir administered once every 12 hrs; type: ADME, organism-based; conditions: in vivo; method in brief: as §1
[26] = Drug level in HIV1 infected human plasma at 20 mg administered once every 48 hrs for 21 days in presence of 400 mg of Lopinavir and 100 mg of itonavir administered once every 12 hrs; type: ADME, organism-based; conditions: read-out: Drug uptake; method in brief: as §1
[27] = Half life in HIV1 infected human at 20 mg administered once every 48 hrs for 21 days in presence of 400 mg of Lopinavir and 100 mg of itonavir administered once every 12 hrs; type: ADME, organism-based; conditions: in vivo; method in brief: as §2
Homo sapiens [28] = assay: Peripheral volume of distribution with respect to the bioavailability in HIV1 infected human at 20 mg administered once every 48 hrs for 21 days in presence of 400 mg of Lopinavir and 100 mg of itonavir administered once every 12 hrs; type: ADME, organism-based; conditions: in vivo
Method in brief: (§3)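 Population compartmental fit to all plasma concentrations over 804 h. Two-compartment model with two first-order absorption rates, lag times per dose and first-order elimination. Relative bioavailability allowed to differ for day 1, the only dose given before lopinavir-ritonavir. Weighting 1/S², with S² = (a + b×Y)². Parameters expressed relative to F (CL/F, V/F).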

[29] = Volume of distribution at steady state with respect to the bioavailability in HIV1 infected human at 20 mg administered once every 48 hrs for 21 days in presence of 400 mg of Lopinavir and 100 mg of itonavir administered once every 12 hrs; type: ADME, organism-based; conditions: in vivo, read-out: Vss/F; method in brief: as §3
[30] = Terminal half life in HIV1 infected human at 20 mg administered once every 48 hrs for 21 days in presence of 400 mg of Lopinavir and 100 mg of itonavir administered once every 12 hrs; type: ADME, organism-based; conditions: in vivo, read-out: beta t1/2 (converted); method in brief: as §3
Homo sapiens [31] = species: Homo sapiens; assay: Time prior to start absorption at first absorption site in HIV1 infected human at 20 mg after 24 hrs; type: ADME, organism-based; conditions: in vivo; method in brief: as §3
Homo sapiens [32] = species: Homo sapiens; assay: Time prior to start absorption at second absorption site in HIV1 infected human at 20 mg after 24 hrs; type: ADME, organism-based; conditions: in vivo; method in brief: as §3
Homo sapiens [33] = assay: Time prior to start absorption at first absorption site in HIV1 infected human at 20 mg administered once every 48 hrs for 21 days in presence of 400 mg of Lopinavir and 100 mg of itonavir administered once every 12 hrs; type: ADME, organism-based; conditions: in vivo; method in brief: as §3
Homo sapiens [34] = assay: Time prior to start absorption at second absorption site in HIV1 infected human at 20 mg administered once every 48 hrs for 21 days in presence of 400 mg of Lopinavir and 100 mg of itonavir administered once every 12 hrs; type: ADME, organism-based; conditions: in vivo; method in brief: as §3
Homo sapiens [35] = assay: Absorption rate constant at first absorption site in HIV1 infected human at 20 mg administered once every 48 hrs for 21 days in presence of 400 mg of Lopinavir and 100 mg of itonavir administered once every 12 hrs; type: ADME, organism-based; conditions: in vivo; method in brief: as §3
Homo sapiens [36] = assay: Absorption rate constant at second absorption site in HIV1 infected human at 20 mg administered once every 48 hrs for 21 days in presence of 400 mg of Lopinavir and 100 mg of itonavir administered once every 12 hr; type: ADME, organism-based; conditions: in vivo; method in brief: as §3
[37] = Oral bioavailability in HIV1 infected human at 20 mg after 24 hrs; type: ADME, organism-based; conditions: in vivo; method in brief: as §3
[38] = Apparent oral clearance in HIV1 infected human at 20 mg administered once every 48 hrs for 21 days in presence of 400 mg of Lopinavir and 100 mg of itonavir administered once every 12 hrs; type: ADME, organism-based; conditions: in vivo; method in brief: as §3
Homo sapiens [39] = assay: Central volume of distribution with respect to the bioavailability in HIV1 infected human at 20 mg administered once every 48 hrs for 21 days in presence of 400 mg of Lopinavir and 100 mg of itonavir administered once every 12 hrs; type: ADME, organism-based; conditions: in vivo; method in brief: as §3
Homo sapiens [40] = assay: Distributional clearance with respect to the bioavailability in HIV1 infected human at 20 mg administered once every 48 hrs for 21 days in presence of 400 mg of Lopinavir and 100 mg of itonavir administered once every 12 hrs; type: ADME, organism-based; conditions: in vivo; method in brief: as §3

- AUC(0-t) at 24 h [1]: 59.9 ng·h/mL
- Cmax [2]: 7.25 ng/mL
- Tmax [3]: 6.63 h
- concentration at 24 h [4]: 0.832 ng/mL
- AUC(0-t) at 24 h [5]: 155 ng·h/mL
- Cmax [6]: 25.3 ng/mL
- Tmax [7]: 3.31 h
- concentration at 24 h [8]: 1.87 ng/mL
- AUC at 24 h [9]: 262 ng·h/mL
- Cmax [10]: 39.1 ng/mL
- Tmax [11]: 3.75 h
- concentration at 24 h [12]: 3.41 ng/mL
- AUC at 24 h [13]: 214 ng·h/mL
- Cmax [14]: 23.1 ng/mL
- Tmax [15]: 7 h
- concentration at 21 days [16]: 4.38 ng/mL
- half-life [17]: 92.5 h
- AUC at 24 h [18]: 435 ng·h/mL
- Cmax [19]: 49.9 ng/mL
- Tmax [20]: 3.75 h
- concentration at 21 days [21]: 9.7 ng/mL
- half-life [22]: 112 h
- AUC at 24 h [23]: 749 ng·h/mL
- Cmax [24]: 108 ng/mL
- Tmax [25]: 4 h
- concentration at 21 days [26]: 12 ng/mL
- half-life [27]: 105 h
- Vp/F (Homo sapiens [28]): 1618 L
- Vd/F [29]: 1620 L
- half-life [30]: 120 h
- Time (Homo sapiens [31]): 0.363 h
- Time (Homo sapiens [32]): 0.445 h
- Time (Homo sapiens [33]): 0.341 h
- Time (Homo sapiens [34]): 1.02 h
- ka (Homo sapiens [35]): 0.065 h⁻¹
- ka (Homo sapiens [36]): 0.42 h⁻¹
- bioavailability [37]: 55.4%
- CL/F [38]: 423 mL/min
- Vc/F (Homo sapiens [39]): 6.43 L
- CLd/F (Homo sapiens [40]): 15.4 L/h
Compound: Nc1nc(=O)n([C@@H]2C=C[C@H](CO)O2)cc1F [ELVUCITABINE]
